Laboratory results published in ChEMBL document CHEMBL1143856, “Iromycins from Streptomyces sp. and from synthesis: new inhibitors of the mitochondrial electron transport chain” (Bioorg Med Chem, 2008).

Columns and labels:
[1] = target: Mitochondrial complex I; NADH oxidoreductase (Bos taurus, UniProt P25708+P52505); assay: Inhibition of NADH-ubiquinone oxidoreductase assessed as NADH oxidase activity in bovine heart submitochondrial particles; type: protein-complex assay
Procedure, shortened: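 Bovine heart mitochondria isolated by differential centrifugation and sonicated to submitochondrial particles. Assay buffer was 75 mM air-saturated Na/K phosphate, pH 7.4, with 1 mM EDTA and 1 mM MgCl2, and 42–219 µg/mL protein, at 30 °C. Inhibitors were added in methanol (≤2% v/v) with 4 min preincubation. Reaction started with 0.16 mM NADH; A340 decrease followed over 4 min. Means of 2–4 independent experiments.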

L929 = assay: Cytotoxicity against mouse L929 fibroblasts; type: cell-based
Mus musculus = assay: Toxicity in mouse at 100 mg/kg, ip; type: organism-based; design: dose 100 mg/kg, route intraperitoneal; settings: in vivo
[2] = Cytotoxicity against human HM02 cells; type: functional, cell-based
Procedure, shortened: (§1)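 Human gastric adenocarcinoma HM02, hepatocellular carcinoma HepG2 and breast adenocarcinoma MCF7 lines tested following NCI directives. Cytotoxicity expressed as IC50.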

MCF7 = assay: Cytotoxicity against human MCF7 cells; type: functional, cell-based; procedure, shortened: as §1
HepG2 = assay: Cytotoxicity against human HepG2 cells; type: functional, cell-based; procedure, shortened: as §1

Mitochondrial complex I; NADH oxidoreductase, sequence (P25708 21-464 limits assumed, other chains not shown): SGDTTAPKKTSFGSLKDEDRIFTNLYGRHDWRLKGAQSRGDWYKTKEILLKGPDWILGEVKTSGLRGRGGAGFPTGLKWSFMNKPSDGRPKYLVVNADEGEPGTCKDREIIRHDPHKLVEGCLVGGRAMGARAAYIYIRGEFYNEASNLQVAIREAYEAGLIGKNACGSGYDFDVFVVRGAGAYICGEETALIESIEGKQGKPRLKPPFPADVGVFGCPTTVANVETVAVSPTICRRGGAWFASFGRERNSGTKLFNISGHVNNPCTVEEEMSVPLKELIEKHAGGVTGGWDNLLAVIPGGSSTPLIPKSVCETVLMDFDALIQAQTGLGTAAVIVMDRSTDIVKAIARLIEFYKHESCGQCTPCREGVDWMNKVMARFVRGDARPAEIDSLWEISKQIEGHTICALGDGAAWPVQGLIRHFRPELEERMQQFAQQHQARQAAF

CCCc1c(C/C=C(\C)C/C=C/C(C)C)[nH]c(=O)c(C)c1OC(C)=O [IROMYCIN AA]
IC50 [1]: > 23.4 µM

CCCc1c(CCC(C)CCCC(C)C)[nH]c(=O)c(C)c1O (centres undefined) [IROMYCIN AH]
IC50 [1]: 2.21 µM

CCCc1c(C/C=C(\C)C/C=C/C(C)C)[nH]c(=O)c(C)c1OC [IROMYCIN AM]
IC50 [1]: 2.8 µM

CCCc1c(C/C=C(\C)C/C=C/C(C)C)oc(=O)c(C)c1O [IROMYCIN AO]
IC50 [1]: > 26.6 µM

CCCc1c(C/C=C(\C)C/C=C/C(C)C)[nH]c(=O)c(C)c1O [IROMYCIN A]
IC50 (L929): 66 µM | Activity (Mus musculus): Non-toxic | IC50 [2]: > 30 µM | IC50 [1]: 0.461 µM | IC50 (MCF7): > 30 µM | IC50 (HepG2): > 30 µM

CCCc1c(C/C=C(\C)C/C=C/C(C)(C)O)[nH]c(=O)c(C)c1OC(C)=O [IROMYCIN BA]
IC50 [1]: > 22.4 µM

CCCc1c(C/C=C(\C)C/C=C/C(C)(C)O)[nH]c(=O)c(C)c1OC [IROMYCIN BM]
IC50 [1]: > 24.3 µM

CCCc1c(C/C=C(\C)C/C=C/C(C)(C)O)[nH]c(=O)c(C)c1O [IROMYCIN B]
IC50 (L929): 66 µM | IC50 [2]: > 30 µM | IC50 [1]: 17.8 µM | IC50 (MCF7): > 30 µM | IC50 (HepG2): > 30 µM

CC/C=C/C/C(C)=C/Cc1[nH]c(=O)c(C)c(O)c1CCC [IROMYCIN C]
IC50 [1]: 3.52 µM

CCCc1c(C/C=C(\C)C/C=C/C(C)O)[nH]c(=O)c(C)c1O (centres undefined) [IROMYCIN D]
IC50 [1]: > 26.5 µM

CCCC1(O)C(C/C=C(\C)C/C=C/C(C)C)=NC(=O)C(C)=C1O (centres undefined) [IROMYCIN E]
IC50 [1]: > 25.3 µM

CCCC1=C(C/C=C(\C)C/C=C/C(C)C)N=C(O)C(C)(O)C1=O (centres undefined) [IROMYCIN F]
IC50 [1]: > 25.3 µM

CCCCC/C(C)=C/Cc1oc(=O)c(C)c(O)c1CCC [IROMYCIN MO]
IC50 [1]: 8.55 µM

CCCCC/C(C)=C/Cc1[nH]c(=O)c(C)c(O)c1CCC [IROMYCIN M]
IC50 (L929): 66 µM | IC50 [1]: 1.01 µM

CCCc1c(C/C=C(\C)C/C=C/C(C)(C)C)oc(=O)c(C)c1O [IROMYCIN SO]
IC50 [1]: 15.1 µM

CCCc1c(C/C=C(\C)C/C=C/C(C)(C)C)[nH]c(=O)c(C)c1O [IROMYCIN S]
IC50 (L929): 10 µM | IC50 [1]: 0.183 µM

C/C=C(\C)[C@H](O)[C@H](C)/C=C(C)/C=C/C/C(C)=C/Cc1nc(OC)c(OC)c(O)c1C [PIERICIDIN A]
IC50 (L929): 0.00043 µM | IC50 [1]: 0.005 µM
